CHT block: inhibitors of human choline transporter CHT; Q9GZV3; B-score at 10 µM; CHT-expressing cells, membrane potential dye, choline response; active compounds read low; 0.86% of 310,000 active; AID 488975;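 active = B-score over 3 SD under the library average, and starting fluorescence ratio not unusually high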;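 also: choline stimulus applied at its EC90 after an EC20 pre-addition; B-score computed on integrated fluorescence ratio after choline addition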
proCasp3 act: activates human procaspase-3; activation, % at 8.5 µM; recombinant procaspase-3 D3A, Ac-DEVD-pNA absorbance 405 nm; P42574; 0.11% of 330,000 active;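 active = activation above the mean of all tested compounds plus 3 SD, cut at about 21% in these data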;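 also: 0% = DMSO alone and 100% = DMSO wells spiked with extra 5 µM PC-3 D3A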
Target sequence (P42574 whole entry D9A/D28A/D175A): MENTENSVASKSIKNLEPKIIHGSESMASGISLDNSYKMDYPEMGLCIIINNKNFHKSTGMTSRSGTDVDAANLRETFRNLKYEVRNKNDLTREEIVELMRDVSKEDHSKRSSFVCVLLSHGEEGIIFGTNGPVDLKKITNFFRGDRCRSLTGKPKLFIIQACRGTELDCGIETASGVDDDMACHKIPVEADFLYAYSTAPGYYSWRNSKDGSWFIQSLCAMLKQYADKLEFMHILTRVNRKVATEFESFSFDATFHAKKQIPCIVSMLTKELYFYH
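Test system: Procaspase-3 D3A mutant; medium: Zinc-free HEPES/NaCl buffer with 0.01% Triton X-100 at pH 7.4; reagent: DEVD-pNA substrate; doses: one concentration, 8.5 µM nominal, 0.8% DMSO; times: 1 h preincubation plus 2 h reaction at 25 °C; signal: Epi-absorbance at 405 nm of released p-nitroaniline, 0 and 120 min; replicates: singlicate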
proCasp7 act: activates human procaspase-7, counter-screen for procaspase-3 activators; P55210; recombinant procaspase-7, Ac-DEVD-pNA absorbance 405 nm; D23A/D198A/D206A triple mutant, cannot self-cleave; scale: DMSO 0, 5 µM enzyme 100; activation, % at 8.5 µM; 0.093% of 330,000 active; AID 463210;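 active = percent activation above the screen-wide mean plus 3 SD, cut at about 25% in these data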
Target sequence (P55210 whole entry D23A/D198A/D206A): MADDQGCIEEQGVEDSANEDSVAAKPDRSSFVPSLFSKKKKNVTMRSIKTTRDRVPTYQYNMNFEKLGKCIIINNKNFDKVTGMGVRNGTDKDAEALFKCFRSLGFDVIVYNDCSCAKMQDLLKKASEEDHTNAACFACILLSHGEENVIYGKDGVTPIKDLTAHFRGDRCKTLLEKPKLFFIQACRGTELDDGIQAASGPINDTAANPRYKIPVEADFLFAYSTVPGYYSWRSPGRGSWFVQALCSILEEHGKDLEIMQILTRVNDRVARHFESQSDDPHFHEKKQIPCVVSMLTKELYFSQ
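buffer or medium = Zinc-free HEPES/NaCl buffer, pH 7.4 | material = Procaspase-7 triple mutant (PC-7 D3A) | input = 2 µM procaspase-7 mutant as dispensed | signal = Epi-absorbance of released pNA at 405 nm, two timepoints | timing = 1 h preincubation, 2 h reaction | replicates = singlicate compound testing | evaluation = % activation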
CHT allo act: allosteric activators of human choline transporter CHT; Q9GZV3; CHT-expressing cells, membrane potential dye, choline EC20; active compounds read high; LV-AA mutant CHT in HEK293 cells; B-score at 10 µM; 0.49% of 310,000 active; AID 488977;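 active = initial fluorescence not abnormally high and integrated response B-score, plate-corrected, over 3 SD above library mean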
CHT activ conf: human CHT activation, confirmatory screen. AID 504833. shares compounds with CHT allo act. CHT-expressing cells, membrane potential dye fluorescence (FDSS); % of choline EC20–EC90 response window; HEK293 expressing CHT LV-AA mutant; choline added at its EC20. activation, % at 10 µM. 91% of 2,500 active;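 active = primary screen active, with duplicate mean activation above negative control mean plus 3 SD, cut at about 11% in these data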
HEK293 MP dye: CHT activator counter-screen hit in parental HEK293 cells | shares compounds with CHT allo act | membrane potential dye fluorescence (FDSS); measured after EC20 choline addition | ratio readout change at 10 µM, hits read low | 62% of 2,500 active | AID 623908;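 active = duplicate-averaged ratio beyond 3 SD from buffer wells, up or down, though filed actives are nearly all decreases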
* hit, by the source's call. Compounds with a hit are over-represented: about 1.3% of the library has one in this group of screens.

Cc1c(CC(=O)N[C@H](C(=O)O)C(C)C)c(=O)oc2cc3c(cc12)CCC(C)(C)O3 was read as CHT block inactive and CHT allo act inactive.
Screening COc1cccc(Cl)c1NC(=O)N1CCN(c2cc(C)nc3ccccc23)CC1 returned CHT block inactive, proCasp3 act -5, proCasp7 act 4, CHT allo act 6.7*, CHT activ conf 42* and HEK293 MP dye -50*.
For Cn1cccc/c1=N\c1cccc[n+]1C the results were CHT block inactive, proCasp3 act -2, proCasp7 act -4, CHT allo act inactive, CHT activ conf 67* and HEK293 MP dye -56*.
`CC1(C)CC(=O)C2=C(C1)OC1=C(C2)C(=O)CC(C)(C)C1` gave CHT block inactive, proCasp3 act 0, proCasp7 act -3 and CHT allo act inactive.
COC(=O)CCCC1=CC2=C(c3ccccc3)C(=O)C(C)(OC(=O)C3CCCC3)C(=O)C2=CN1c1ccccc1 (stereo unspecified) was read as CHT block inactive, proCasp3 act -6, proCasp7 act -10 and CHT allo act inactive.
Screening Nc1nc(N2CCCCC2)nc2ccccc12 returned CHT block inactive, proCasp3 act -4, proCasp7 act 4 and CHT allo act inactive.
Screening Nc1nc2ccccc2n1CCOc1ccc(Cl)cc1 returned CHT block inactive, proCasp3 act 4, proCasp7 act 11 and CHT allo act inactive.
`COc1ccc(C(=O)CN2CCN(c3cc(C)nc4ccccc34)CC2)cc1` gave CHT block inactive, proCasp3 act 2, proCasp7 act -3, CHT allo act 8.5*, CHT activ conf 64* and HEK293 MP dye -78*.
Screening COc1ccccc1N1CCN(C2=Nc3cccc4cccc2c34)CC1 returned CHT block inactive, proCasp3 act -8, proCasp7 act -15, CHT allo act inactive, CHT activ conf 39* and HEK293 MP dye -58*.
`Cc1cccn2c(=O)c(C=O)c(Cl)nc12` gave CHT block inactive, proCasp3 act 2, proCasp7 act 4, CHT allo act 6.6*, CHT activ conf 42* and HEK293 MP dye -31*.
`Brc1cc2ccccc2[n+](Cc2ccccc2)c1` gave CHT block inactive, proCasp3 act 5, proCasp7 act -5, CHT allo act 7*, CHT activ conf 76* and HEK293 MP dye -67*.
Screening COCC(C)n1c(SCC(=O)Nc2oc(C)c3c(C)n[nH]c(=O)c23)nc2ccccc2c1=O (stereo unspecified) returned CHT block inactive, proCasp3 act 0, proCasp7 act 3 and CHT allo act inactive.
Screening COc1cc(-c2nnc(SCC(=O)/C(C#N)=C(\C)N)o2)cc(OC)c1OC returned CHT block inactive, proCasp3 act 0, proCasp7 act 6, CHT allo act inactive, CHT activ conf 4 and HEK293 MP dye -23*.
For Cc1cc(C)n2nc(C(=O)N/N=C/c3cn(C)nc3C)nc2n1 the results were CHT block inactive, proCasp3 act -3, proCasp7 act 1, CHT allo act inactive, CHT activ conf 48* and HEK293 MP dye -30*.
Screening CCc1ccc(Nc2n[n+](-c3ccccc3)c(-c3ccc(OCc4ccccc4)cc3)s2)cc1 returned CHT block inactive, proCasp3 act 3, proCasp7 act -3, CHT allo act 17*, CHT activ conf 2 and HEK293 MP dye inactive.
`FC(F)(F)c1cc(-c2cccs2)nc2cc(-c3cccs3)nn12` gave CHT block inactive, proCasp3 act 3, proCasp7 act 3 and CHT allo act inactive.
CN(C)C1=NCCN1CCCCc1ccccc1 was read as CHT block inactive, proCasp3 act 0, proCasp7 act 1 and CHT allo act inactive.
For CCOC(=O)C1=C(COC(=O)COc2ccc(Br)cc2)NC(=O)NC1C (stereo unspecified) the results were CHT block inactive, proCasp3 act 2, proCasp7 act -7 and CHT allo act inactive.
For O=C1c2ccccc2N2C(=O)c3ccccc3C2N1Cc1ccccc1 (stereo unspecified) the results were CHT block inactive, proCasp3 act 0, proCasp7 act 9, CHT allo act inactive, CHT activ conf 26* and HEK293 MP dye inactive.
`CN(Cc1ccccc1)C(=O)c1[nH]cnc1C(=O)N[C@@H](CCCCNC(=O)OC(C)(C)C)C(=O)OC(C)(C)C` gave CHT block inactive, proCasp3 act 15, proCasp7 act -9, CHT allo act 11*, CHT activ conf 20* and HEK293 MP dye inactive.
Screening CC1=N/C(=C\c2ccc([N+](=O)[O-])cc2)C(=O)N1c1ccc(F)cc1F returned CHT block inactive, proCasp3 act -4, proCasp7 act 10 and CHT allo act inactive.
`C=C1CCN(CC(=O)OC)S(=O)(=O)c2ccccc21` gave CHT block inactive, proCasp3 act -6, proCasp7 act 1 and CHT allo act inactive.
`CC(=O)c1ccc(NC(=O)Nc2ccncc2)cc1` gave CHT block inactive, proCasp3 act 2, proCasp7 act 7, CHT allo act inactive, CHT activ conf 34* and HEK293 MP dye -38*.
`CCSc1ccc2cc(OC)ccc2[n+]1CC` gave CHT block inactive, proCasp3 act 9, proCasp7 act -2, CHT allo act 6.3*, CHT activ conf 40* and HEK293 MP dye -54*.
CCOc1ccccc1NC1=NC2CS(=O)(=O)CC2S1 (stereo unspecified) was read as CHT block inactive, proCasp3 act 5, proCasp7 act 6 and CHT allo act inactive.
Screening CCC(=O)Nc1cccc(-c2cn3ccccc3n2)c1 returned CHT block inactive, proCasp3 act 3, proCasp7 act -5, CHT allo act inactive, CHT activ conf 45* and HEK293 MP dye -42*.
For C[C@]12C=CC(=O)C=C1CC[C@@H]1C2=CC[C@]2(C)[C@@H](C(=O)CN3CCN(c4cc(N5CCCC5)nc(N5CCCC5)n4)CC3)CC[C@@H]12 the results were CHT block inactive, proCasp3 act -1, proCasp7 act -5, CHT allo act 8.2*, CHT activ conf 49* and HEK293 MP dye -76*.
`COc1cccc(CNC(=O)CSCc2cnn(-c3ccccc3)c2-n2cccc2)c1` gave CHT block inactive, proCasp3 act 3, proCasp7 act -2 and CHT allo act inactive.

Assay outcomes from PubChem.
